Compound activity deposited in PubChem by several laboratories.
Only some compounds are listed: those with a hit (about 2.1% of all), similar ones and a draw of the others.
CDK5 p35 inh: blocks human CDK5/p35 kinase activity; Q00535+Q15078; hit rate 0.01% among 330,000; Recombinant CDK5/p35, ADP-Glo luminescence, 60 min; inhibition, % at 10 µM;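 active = highest replicate inhibition of at least 50% and at least 75% of replicates reaching 50%; inconclusive = only one of the two criteria met; inactive = both criteria failed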;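 also: plate controls were DMSO neutral control for no effect and GW8510 at 10 µM for full effect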
PKA-R1A act: PKA-R1A complex activation; PKA-R1A dissociation, Cy5-IP20 fluorescence polarization; scaled: DMSO 0%, 113 µM cGMP 100%; activation, % at 11.4 µM; hit rate 0.083% among 340,000;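 active = percent activation above the mean of all tested compounds plus 3 SD, cut at about 19% in these data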;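 also: higher means more PKAc released from R1A so a rise in polarization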
SR-BI DiI-HDL act: enhances SR-BI lipid uptake from DiI-HDL; activation, % at 12.5 µM; hit rate 0.096% among 320,000; CHO ldlA[mSR-BI] cells, DiI-HDL uptake fluorescence, 3 h; 100 = double the neutral-control signal;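 active = mean replicate activation of at least 60% and every replicate at or above 60%; inconclusive = mean or all-replicate condition met, but not both; inactive = mean below 60% and not all replicates reaching 60%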;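 also: 0% = median plate neutral-control signal and 100% = twice that signal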
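Test system: SR-BI-overexpressing, LDLR-lacking CHO cells. Measured by: DiI fluorescence, bottom read. Medium: Ham's F12 with 0.5% BSA, HEPES 25 mM, pH 7.4. Timing: 3 h uptake period with compound, 37 °C.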
dFosB activator: enhances mouse delta FosB homodimer DNA binding; hit rate 0.99% among 340,000; P13346; purified delta FosB, TAMRA-CDK5 oligo fluorescence polarization; percent of positive-control signal above neutral wells; AID 493131; activation, % at 25 µM;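 active = mean activation above about 17%, with every replicate also reaching it, limit read from the data, passing the limit was not always enough; inconclusive = only one of the two conditions met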
SR-BI DiI inh: mouse SR-BI HDL lipid transfer inhibition; ldlA[mSR-BI] CHO cells, DiI-HDL uptake fluorescence, 3 h; inhibition, % at 12.5 µM; hit rate 0.96% among 320,000; AID 488896;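 active = mean replicate inhibition of at least 70% and a set share of replicates each scoring 70 or more; inconclusive = meets just one of the two criteria; inactive = fails both criteria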;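 also: 0% = median of neutral control wells and 100% = median of positive control wells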
Target sequence (Q61009 whole entry, looked up): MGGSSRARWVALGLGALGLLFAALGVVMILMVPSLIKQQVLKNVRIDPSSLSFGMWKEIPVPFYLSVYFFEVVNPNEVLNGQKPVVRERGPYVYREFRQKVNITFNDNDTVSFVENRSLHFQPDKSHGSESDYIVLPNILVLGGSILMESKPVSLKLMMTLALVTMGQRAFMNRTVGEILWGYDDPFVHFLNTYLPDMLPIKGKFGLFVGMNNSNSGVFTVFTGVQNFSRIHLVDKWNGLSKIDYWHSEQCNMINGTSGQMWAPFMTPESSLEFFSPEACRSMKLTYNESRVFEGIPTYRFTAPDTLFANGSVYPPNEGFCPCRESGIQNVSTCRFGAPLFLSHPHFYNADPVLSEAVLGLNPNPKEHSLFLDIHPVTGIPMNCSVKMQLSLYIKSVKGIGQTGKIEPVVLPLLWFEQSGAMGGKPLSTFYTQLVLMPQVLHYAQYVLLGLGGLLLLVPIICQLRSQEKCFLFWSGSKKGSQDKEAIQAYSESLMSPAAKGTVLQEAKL
PKA-R2B act: activates the human PKA-R2B holoenzyme complex | P22694+P31323 | PKA-R2B holoenzyme dissociation, Cy5-IP20 fluorescence polarization; R2B truncated from residue 108, S112A mutant; 0% DMSO only, 100% 113 µM cGMP | activation, % at 11.4 µM | hit rate 0.079% among 340,000 | AID 504700;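 active = activation above a cutoff set at the mean over all compounds plus 3 SD, cut at about 18% in these data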;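 also: higher means more holoenzyme dissociation and a rise in polarization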
Numbers without * were called inactive; ? = inconclusive; / = no result given.

SMILES	CDK5 p35 inh	PKA-R1A act	SR-BI DiI-HDL act	dFosB activator	SR-BI DiI inh	PKA-R2B act
CC(=O)CCc1ccc(Oc2nc(-c3cccnc3)nc3ccccc23)cc1	0	-5	-20	-35	20	-6
Cc1ccc(CN2CCSc3ccc(C(=O)NC4CCN(Cc5ccccc5)CC4)cc32)cc1	1	-1	-70	43*	70	-5
COc1ccc(-c2cc(C(=O)NCC3CCCO3)c3ccccc3n2)cc1 (stereo not drawn)	2	-10	-63	-16	63	-4
NNC(=O)Cn1c(-c2nonc2N)nc2ccccc21	-1	5	2	-10	-2	6
Cc1ccc([N+](=O)[O-])cc1NC(=S)NC(=O)C(C)(C)C	-1	4	-18	6	18	8
Cc1ccc2nc(-c3ccc(NC(=O)c4ccco4)cc3)[nH]c2c1	0	-3	-50	43*	50	-6
COc1ccccc1CCNC(=O)c1cc(-c2ccncc2)nc2ccc(Br)cc12	1	0	-77	?	77*	13
COc1ccc(N(C)S(=O)(=O)c2ccc(Cl)c(C(=O)NNC(=O)c3ccccc3O)c2)cc1	-2	1	-79	-5	79*	4
Cc1cc(N/N=C/c2ccc(O)c(C)c2O)nc(-c2ccccc2O)n1	-1	-6	-104	2	104*	-10
COc1cc(NC(=O)NCc2ccco2)ccc1-c1ccc(NC(=O)NCc2ccco2)cc1OC	-1	-2	-74	-4	74*	10
O=S1(=O)N=C(Nc2ccc(N3CCOCC3)cc2)c2ccccc21	0	-1	13	-3	-13	8
O=C(CC1CCCC1)N1CCN(S(=O)(=O)c2cccc(Br)c2)CC1	/	-2	/	/	/	1
COc1cccc(/C=C2\Sc3ccc(C(=O)NCc4cccnc4)cc3N(C)C2=O)c1	-1	-7	/	-10	/	-5
CCOC(=O)CNC(=S)N(Cc1ccco1)Cc1ccccc1Cl	0	3	-8	-3	8	3
O=C(Nc1ccc(Oc2ccc(Br)cc2)cc1)C1=CC=CN2CCS(=O)(=O)N=C12	1	-17	27	-12	-27	-12
O=C(Cn1c2ccccc2c(=O)c2cc([N+](=O)[O-])ccc21)Nc1ccccc1Cl	1	5	-17	63*	17	2
OCCNc1c2ccccc2nc2ccccc12	2	5	7	20*	-7	-5
COc1ccc2nc3cc(Cl)ccc3c(Nc3ccc(O)c(CN4CCN(C)CC4)c3)c2c1	2	5	-18	124*	18	-14
Cc1ccc(-n2ncc3c(=O)[nH]c(SCC(=O)N4CC(=O)Nc5ccccc54)nc32)cc1	0	-8	-6	-9	6	1
N#C/C(=C/c1cn(-c2ccccc2)nc1-c1cccc(OCc2ccccc2)c1)C(=O)NCCCn1ccnc1	1	-6	84*	31*	-84	4
CC[C@H](C)[C@@H](C(=O)NCCCCCCCCCCC(=O)N1CCN(C(=O)OC(C)(C)C)CC1)n1cc(CCCCCNC(=O)OC(C)(C)C)nn1	2	2	-71	-4	71*	-16
CSCCC(NC(=O)c1ccccc1)C(=O)OCC(=O)NCc1ccco1 (stereo not drawn)	1	2	7	3	-7	-12
COc1cc2sc(-c3ccc(S(C)(=O)=O)cc3)c(-c3ccc4c(c3)OCO4)c2cc1OC	-1	0	-83	8	83*	7
COCc1cc(C)nc2sc(C(=O)Nc3ccccc3Br)c(N)c12	1	-10	-79	6	79*	-13
CCN(c1ccccc1)S(=O)(=O)c1ccc(Cl)c(C(=O)NCCc2ccc(OC)cc2)c1	0	0	-1	-6	1	-9
SMILES	CDK5 p35 inh	PKA-R1A act	SR-BI DiI-HDL act	dFosB activator	SR-BI DiI inh	PKA-R2B act
COc1ccc(N=c2oc3cc(O)ccc3cc2C(=O)Nc2ccccn2)cc1OC	1	-1	-71	-16	71*	-3
COc1ccc(S(=O)(=O)NNC(=O)Nc2ccc(C)cc2C)c(OC)c1	0	-13	/	1	12	-13
NC(N)=N/N=C(\N=Nc1ccccc1)c1ccc(Cl)cc1	-1	-5	-10	2	10	5
COc1ccc(/C=C(/C#N)C(=O)Nc2ccc(C)cc2C)cc1C(=O)O	3	-2	66*	3	-66	-5
CCN(CC)S(=O)(=O)c1cc(NC(=O)CSc2nc3c(cc2C#N)C(=O)CC(C)(C)C3)ccc1C	-2	2	-72	-5	72*	-18
O=C(N/N=C1\CCSc2ccc(F)cc21)c1cccnc1	0	-10	-1	-12	1	6
COc1ccccc1C=NNC(=O)NN=Cc1ccccc1OC	3	1	-39	-13	39	-5
CCOC(=O)/C(=N\Nc1ccccc1[N+](=O)[O-])c1csc(N)n1	0	-19	-78	-1	78*	-4
Cc1nc(-c2ccccc2)sc1C1(C)CC(c2cccc([N+](=O)[O-])c2)=NO1 (stereo not drawn)	2	8	2	-6	-2	-4
COc1ccc(CC(=O)NNS(=O)(=O)c2ccc(F)cc2)cc1	0	6	/	1	/	-3
O=c1cc(/C=C/c2ccccc2)oc2ccccc12	0	6	-1	-42	1	2
CCN1C(=O)[C@H]2[C@@H](c3ccc(-c4ccc(OC)cc4)c(OC)c3)N[C@@](CC(C)C)(C(=O)OC)[C@H]2C1=O	1	1	-35	0	35	8
NC(N)=NS(=O)(=O)c1ccc(NC(=S)NC(=O)/C=C/c2cccs2)cc1	3	-9	5	62*	-5	1
CN(C)CCNC(=O)c1sc2nc(-c3ccccc3)cc(C(F)(F)F)c2c1N	2	3	/	19*	/	3
CCCCN1C(=O)/C(=C2/Sc3ccccc3N2C)S/C1=N\c1ncn[nH]1	-1	-13	-83	-40	83*	-2
C/C(=N\NC1=NCCN1)c1ccc(N)c([N+](=O)[O-])c1	1	-3	19	4	-19	-3
Cc1cc(NC(=S)N(CCN2CCCCC2)Cc2ccco2)ccc1Cl	-6	10	-7	-9	7	6
O=C(COc1cc(F)ccc1[N+](=O)[O-])Nc1cc(S(=O)(=O)N2CCCC2)ccc1Cl	0	-8	-75	1	75*	-10
O=C1CC(c2cc(Br)ccc2F)c2cc3c(cc2N1)CCC3 (stereo not drawn)	1	-15	7	41*	-7	-3
COc1ccc(/C=N/Nc2nc(-c3ccc(Cl)cc3)cc(C(F)(F)F)n2)c(OC)c1	-1	-1	-80	-2	80*	-5
